Kir21 block: inhibitors of mouse Kir2.1 inward-rectifier potassium channel; P35561; HEK293-Kir2.1, FluxOR thallium flux fluorescence; active compounds read low; B-score at 10 µM; 0.85% of 310,000 active; AID 1672;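 active = fluorescence ratio B-score at or below minus 3 SD of library scores, with starting-brightness B-score within 2 SD, cut at about -4.2 in these data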;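 also: channel flux triggered by added potassium and thallium sulfate stimulus; B-score of peak minus minimum fluorescence over baseline after thallium stimulus; more negative B-score means stronger Kir2.1 block with less thallium influx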
hERG protect: shields human hERG channel from block by proarrhythmic agents; AID 1511; activation (rescue from dofetilide block), less the hit threshold, % at 10 µM; CHO-hERG, FluxOR thallium flux, dofetilide IC70 present; 0.51% of 310,000 active; Q12809;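 active = activation above the mean of controls blocked by dofetilide plus 5 SD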;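 also: thallium influx through hERG after potassium depolarization seen as dye fluorescence rise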
Target sequence (Q12809 whole entry, looked up): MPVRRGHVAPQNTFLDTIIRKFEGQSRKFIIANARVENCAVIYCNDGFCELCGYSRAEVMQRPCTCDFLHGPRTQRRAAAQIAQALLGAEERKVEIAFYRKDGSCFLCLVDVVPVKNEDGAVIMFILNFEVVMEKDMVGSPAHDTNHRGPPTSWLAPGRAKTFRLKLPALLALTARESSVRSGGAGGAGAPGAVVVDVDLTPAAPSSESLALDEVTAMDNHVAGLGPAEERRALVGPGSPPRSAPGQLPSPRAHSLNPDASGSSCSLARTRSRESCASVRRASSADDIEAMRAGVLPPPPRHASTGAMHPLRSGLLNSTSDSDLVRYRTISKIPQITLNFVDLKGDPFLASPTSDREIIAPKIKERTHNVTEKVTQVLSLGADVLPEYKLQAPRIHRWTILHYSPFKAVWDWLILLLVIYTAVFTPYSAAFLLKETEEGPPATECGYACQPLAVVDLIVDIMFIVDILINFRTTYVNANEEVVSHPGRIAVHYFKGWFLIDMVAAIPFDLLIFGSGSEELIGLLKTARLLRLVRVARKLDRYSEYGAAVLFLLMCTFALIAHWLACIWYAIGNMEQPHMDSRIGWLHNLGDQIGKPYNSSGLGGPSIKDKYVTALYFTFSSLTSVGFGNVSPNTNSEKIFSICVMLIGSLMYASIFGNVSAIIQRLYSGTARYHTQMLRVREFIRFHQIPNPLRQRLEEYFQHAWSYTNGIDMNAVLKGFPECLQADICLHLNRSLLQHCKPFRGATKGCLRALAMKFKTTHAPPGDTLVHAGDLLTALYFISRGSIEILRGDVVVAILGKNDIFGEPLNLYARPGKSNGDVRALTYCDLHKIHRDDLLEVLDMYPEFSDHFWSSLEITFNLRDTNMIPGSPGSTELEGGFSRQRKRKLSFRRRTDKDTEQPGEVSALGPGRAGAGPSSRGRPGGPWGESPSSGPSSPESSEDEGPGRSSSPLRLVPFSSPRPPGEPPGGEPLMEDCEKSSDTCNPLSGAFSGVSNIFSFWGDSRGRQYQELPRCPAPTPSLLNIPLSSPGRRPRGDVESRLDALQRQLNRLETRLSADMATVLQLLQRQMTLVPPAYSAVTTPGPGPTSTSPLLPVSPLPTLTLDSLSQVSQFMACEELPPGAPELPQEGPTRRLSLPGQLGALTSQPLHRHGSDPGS
KCNK3 inh: human KCNK3 channel inhibition, primary screen. B-score at 10 µM. CHO-KCNK3 thallium flux, FluxOR fluorescence; active compounds read low. 0.84% of 340,000 active. O14649;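 active = B-score under library mean minus 4 SD, starting fluorescence ratio at most library mean plus 5 SD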;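 also: more negative B-score means stronger inhibition of thallium flux through KCNK3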
KCNK9 block: human KCNK9 channel inhibition | Q9NPC2 | HEK293 KCNK9, FluxOR thallium flux fluorescence; active compounds read low | B-score at 10 µM | 1.2% of 310,000 active | AID 488922;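 active = ratio B-score over 3 SD below the library mean, with starting fluorescence within 5 SD of its mean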;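 also: negative B-score means less thallium flux so channel inhibition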
KCNQ1 act: potentiates or activates the human KCNQ1 potassium channel; CHO-K1 KCNQ1, thallium flux FluxOR fluorescence; active compounds read high; 0.35% of 310,000 active; AID 2648; P51787; B-score at 10 µM;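 active = fluorescence ratio B-score, a plate-corrected score, at least three library SD, with initial intensity B-score within 5 SD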
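Material: CHO-K1 cells stably expressing KCNQ1. Medium: assay buffer for compound exposure, DMSO matched across wells. Reagent: K+/Tl+ depolarizing stimulus. Compound dosing: single-concentration screen. Times: 37 °C overnight plating, 90-min dark dye load, 20-min compound pretreatment. Technique: FluxOR Tl+ flux fluorescence.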
KCNQ1 inh: inhibitors of human KCNQ1 potassium channel; B-score at 10 µM; AID 2642; 1.3% of 310,000 active; P51787; CHO-K1 KCNQ1, FluxOR thallium flux fluorescence; active compounds read high;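 active = compounds whose thallium flux B-score, printed positive for inhibition, exceeds three library SD while starting fluorescence stays within three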;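 also: channel opened by potassium depolarization with thallium stimulus after 20 min compound exposure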
KCNK9 inh conf: confirmation of human KCNK9 potassium channel inhibitors; shares compounds with KCNK9 block; HEK293 KCNK9 cells, FluxOR thallium flux fluorescence; inhibition, % at 10 µM; 43% of 4,900 active;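 active = thallium signal inhibited by more than 5 SD of the compound-free buffer control wells, on both duplicate plates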
Kir2-1 spec: tests whether KCNK9 modulators also affect mouse Kir2.1 | shares compounds with KCNK9 block | Kir2.1 cells, FluxOR thallium flux fluorescence | inhibition, % at 10 µM | 4% of 4,900 active | AID 492993;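 active = thallium signal drop more than 5 SD beyond the mean of the no-compound control wells, seen in both duplicate plates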;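 also: signal is fluorescence rise after thallium addition divided by baseline fluorescence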
KCNK9 uninduced: second check of KCNK9 modulator effects in non-induced HEK293 cells; shares compounds with KCNK9 block; FluxOR thallium flux; AID 492997; 40% of 4,900 active; inhibition, % at 10 µM;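 active = thallium signal drop beyond 5 SD of the untreated control mean, on both duplicate plates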
Each line names hits and unclear results; the compound was inactive in the other large screens (follow-up assays come after a bar, where shown). Rows were chosen to be rich in hits. Some 3.8% of all compounds tested hit in one or more screens of this group.

COc1ccc2nc(Nc3nc(CSc4ccc(C)cc4)cc(=O)[nH]3)nc(C)c2c1	none | KCNK9 inh conf inactive | Kir2-1 spec inactive | KCNK9 uninduced inactive
O=[N+]([O-])c1cc(CN2CCN(c3cccc(C(F)(F)F)c3)CC2)c2cccnc2c1O	none | KCNK9 inh conf inactive | Kir2-1 spec inactive | KCNK9 uninduced inactive
CN1CCN(C(=O)NCC23CC4CC(CC(C4)C2)C3)CC1	none
C[C@H](CO)N1C[C@H](C)[C@@H](CN(C)Cc2ccccc2)Oc2c(NC(=O)Cc3ccccc3)cccc2C1=O	none (no result: Kir21 block, hERG protect, KCNK9 block, KCNQ1 act, KCNQ1 inh)
Cc1nnc(SCC(=O)c2c(N)n(C3CC3)c(=O)[nH]c2=O)n1-c1ccccc1	none (no result: Kir21 block, hERG protect, KCNK9 block, KCNQ1 act, KCNQ1 inh)
O=C(C/C=N/OCc1ccc(F)cc1Cl)c1cnc(-c2ccccc2)s1	none | KCNK9 inh conf inactive | Kir2-1 spec inactive | KCNK9 uninduced inactive
Cc1ccc(C(=O)C[n+]2ccc3ccccc3c2)cc1	none
CCCC(=O)Nc1cccc(S(=O)(=O)N(C)c2ccccc2)c1	none
CSc1nc(-c2ccccc2)nn1S(=O)(=O)c1ccccc1	none
Oc1ccccc1C1=Nc2ccccc2N=C(c2cccs2)C1	KCNK9 block -10 | KCNK9 inh conf 42% | Kir2-1 spec inactive | KCNK9 uninduced 34%
COc1ccc(/C=C/C(=O)Oc2ccc(C)cc2)cc1	none
COc1cccc(OC)c1OCCCN1CCC(Cc2ccccc2)CC1	none | KCNK9 inh conf inactive | Kir2-1 spec inactive | KCNK9 uninduced inactive
COC(=O)[C@]1(C)N[C@H](CN(C)S(=O)(=O)c2ccc(OC(F)(F)F)cc2)[C@@H]2C(=O)N(C)C(=O)[C@@H]21	none (no result: Kir21 block, hERG protect, KCNK9 block, KCNQ1 act, KCNQ1 inh)
CCC[C@@H](CN[C@@H](CNC)[C@H](C)CC)NCC1CCC(C(C)(C)C)CC1 (stereo partly drawn)	none
O=C(OCC(=O)N1CCCc2ccccc21)c1ccccc1OC(F)F	none (no result: Kir21 block, hERG protect, KCNK9 block, KCNQ1 act, KCNQ1 inh)
O=C(Nc1nc(-c2ccncc2)cs1)c1ccco1	none
Cc1ccc(-c2cc(-c3ccccc3Cl)c(C#N)c(N)n2)o1	none
C=CCc1cc(C)ccc1OCCOCCC(C(=O)OCC)C(=O)OCC	Kir21 block -8.6 | KCNK9 inh conf inactive | Kir2-1 spec inactive | KCNK9 uninduced inactive
Cc1ccc(C(=O)NCCSc2ccc(Cl)cc2)cc1S(=O)(=O)Nc1ccccc1	none | KCNK9 inh conf inactive | Kir2-1 spec inactive | KCNK9 uninduced inactive
NS(=O)(=O)c1ccc(NC(=S)Nc2ccn(Cc3cccc4ccccc34)n2)cc1	none | KCNK9 inh conf inactive | Kir2-1 spec inactive | KCNK9 uninduced inactive
O=C(Cn1c2c(c(-c3ccccc3)cc1=O)CCCC2)N1CCCCCC1	none | KCNK9 inh conf inactive | Kir2-1 spec inactive | KCNK9 uninduced 32%
O=C(NCCNc1ccc([N+](=O)[O-])cc1C(F)(F)F)c1ccccc1	none | KCNK9 inh conf inactive | Kir2-1 spec inactive | KCNK9 uninduced inactive
C[C@H](NC(=O)OC(C)(C)C)C(=O)NCC1CCC(C(=O)N[C@@H](Cc2ccccc2)C(=O)O)CC1 (stereo partly drawn)	none
C/C(=N\NC(=O)c1cccc(Br)c1)c1ccc(Br)cc1	none
CCN(CC)S(=O)(=O)c1cc(NC(=O)C2CC(=O)N(Cc3ccccc3)C2)ccc1Cl (stereo not drawn)	none (no result: Kir21 block, hERG protect, KCNK9 block, KCNQ1 act, KCNQ1 inh)
Cc1ccc(OCC(=O)Nc2cc(NC(=O)COc3ccc(C)c(C)c3)cc(C(=O)O)c2)cc1C	none | KCNK9 inh conf inactive | Kir2-1 spec inactive | KCNK9 uninduced inactive
Cn1c2ccccc2c2cc(/C=C(\NC(=O)c3ccccc3)C(=O)O)ccc21	none
Cc1ccc(Sc2c(CO)c(-c3ccccc3)nn2C)cc1	none
CCOc1ccc(-n2c(SCC(=O)Nc3nccs3)nnc2-c2ccoc2C)cc1	none
COCc1cc(CN2CCCC(C(=O)c3cccc(C(F)(F)F)c3)C2)ccc1OC (stereo not drawn)	none | KCNK9 inh conf inactive | Kir2-1 spec inactive | KCNK9 uninduced inactive
O=C(C=C(C(=O)c1ccccc1)c1ccccc1)c1ccccc1	none (no result: Kir21 block, hERG protect, KCNK9 block, KCNQ1 act, KCNQ1 inh)
O=C1C=CC2(O[C@H](c3ccccc3)[C@@H](c3ccccc3)O2)[C@H](Sc2ccccc2O)C1	none (no result: Kir21 block, hERG protect, KCNK9 block, KCNQ1 act, KCNQ1 inh)
COc1ccc(-c2csc(N(CC3CCCO3)C(=O)c3ccc(C)cc3)n2)cc1 (stereo not drawn)	none
Cc1cc(Cl)ccc1C(=O)C1CCCN(C(=O)c2ccsc2)C1 (stereo not drawn)	none | KCNK9 inh conf inactive | Kir2-1 spec inactive | KCNK9 uninduced inactive
O=C(OC1CO[C@H]2O[C@@H]1[C@H](OC(=O)c1ccccc1)[C@H]2OC(=O)c1ccccc1)c1ccccc1 (stereo partly drawn)	none | KCNK9 inh conf inactive | Kir2-1 spec inactive | KCNK9 uninduced inactive
CCOC(=O)COc1nc(-c2ccco2)cc(-c2ccco2)c1C#N	KCNK9 block -10 | KCNK9 inh conf 67% | Kir2-1 spec inactive | KCNK9 uninduced 36%
CC(=O)c1ccc(OCCn2cnc3ccccc32)cc1	none
COc1cc(OC)cc(-c2c(-c3ccc(F)cc3)c3cc(-c4cnc(OC)nc4)ccc3n2C)c1	none (no result: Kir21 block, hERG protect, KCNK9 block, KCNQ1 act, KCNQ1 inh)
CC(=O)C1=C(C)NC(SCC(=O)c2ccc(Cl)cc2Cl)=C(C#N)C1c1ccco1 (stereo not drawn)	KCNK3 inh -9.6, KCNK9 block -10 | KCNK9 inh conf 61% | Kir2-1 spec inactive | KCNK9 uninduced 36%
Cc1ccc(/C=N/N2CCN(Cc3cccc4ccccc34)CC2)s1	none | KCNK9 inh conf inactive | Kir2-1 spec inactive | KCNK9 uninduced inactive
Cc1ccc(-c2csc3ncnc(SCC(=O)NCc4ccc5c(c4)OCO5)c23)cc1	none
Cc1nn(-c2ccccc2)c(N)c1Sc1cccc([N+](=O)[O-])c1	KCNK9 block -13 | KCNK9 inh conf 66% | Kir2-1 spec inactive | KCNK9 uninduced 29%
O=C(NC(=S)Nc1ccccc1C(=O)O)c1cncc(Br)c1	none
CCOC(=O)c1cc(CC)sc1NC(=O)CCC(=O)O	none
CN(C)C(CNC(=O)c1cccc(S(=O)(=O)N2CCN(c3ccc(F)cc3)CC2)c1)c1ccccc1 (stereo not drawn)	none (no result: Kir21 block, hERG protect, KCNK9 block, KCNQ1 act, KCNQ1 inh)
CCN(c1cccc(C)c1)S(=O)(=O)c1ccc(-c2ccc(=O)[nH]n2)o1	none
COCCNC(=O)CN(C(=O)Cn1nnc2ccccc21)c1ccc(C)c(F)c1	none | KCNK9 inh conf inactive | Kir2-1 spec inactive | KCNK9 uninduced inactive

High-throughput results: PubChem, Johns Hopkins Ion Channel Center
